Reference: ChEMBL document CHEMBL1154611 (J Med Chem, 2009)
pEC50: −log10 of the molar value. Values after ≈ are worked out from the molar mass of the structure shown.

Experiments:
[1] = target: Motilin receptor (Oryctolagus cuniculus, UniProt A5A4K8); test: Agonist activity at motilin receptor in rabbit smooth muscle assessed as maximal possible tissue contraction; assay type: functional
Method in brief: (§1)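 Rabbit smooth muscle contractility assay. EC50 is the concentration giving 50% of the maximal possible contraction. Tachyphylaxis is the % contractile response to an EC90 drug concentration after three cycles of administration and washout.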

[2] = system: Streptococcus pneumoniae; test: Antibacterial activity against erythromycin-sensitive Streptococcus pneumoniae ATCC 6301; assay type: functional
Method in brief: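 MIC, the minimal growth inhibitory concentration, was determined in routine screening against the highly erythromycin-sensitive strain Streptococcus pneumoniae ATCC6301.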

[3] = target: Motilin receptor (Oryctolagus cuniculus) (UniProt A5A4K8); test: Agonist activity at motilin receptor in rabbit smooth muscle assessed as tachyphylaxis at EC90 concentration after 4th dose; assay type: functional; method in brief: as §1
[4] = target: T1, hERG (KCNH2) (Homo sapiens, UniProt Q12809); test: Inhibition of human ERG expressed in HEK cells at 300 uM; assay type: cell-based, HEK293; conditions: HEK cells expressing human ERG
[5] = target: T1, hERG (KCNH2); test: Inhibition of human ERG expressed in HEK cells at 30 uM; assay type: cell-based, HEK293; conditions: HEK cells expressing human ERG

T1 sequence (Q12809 whole entry): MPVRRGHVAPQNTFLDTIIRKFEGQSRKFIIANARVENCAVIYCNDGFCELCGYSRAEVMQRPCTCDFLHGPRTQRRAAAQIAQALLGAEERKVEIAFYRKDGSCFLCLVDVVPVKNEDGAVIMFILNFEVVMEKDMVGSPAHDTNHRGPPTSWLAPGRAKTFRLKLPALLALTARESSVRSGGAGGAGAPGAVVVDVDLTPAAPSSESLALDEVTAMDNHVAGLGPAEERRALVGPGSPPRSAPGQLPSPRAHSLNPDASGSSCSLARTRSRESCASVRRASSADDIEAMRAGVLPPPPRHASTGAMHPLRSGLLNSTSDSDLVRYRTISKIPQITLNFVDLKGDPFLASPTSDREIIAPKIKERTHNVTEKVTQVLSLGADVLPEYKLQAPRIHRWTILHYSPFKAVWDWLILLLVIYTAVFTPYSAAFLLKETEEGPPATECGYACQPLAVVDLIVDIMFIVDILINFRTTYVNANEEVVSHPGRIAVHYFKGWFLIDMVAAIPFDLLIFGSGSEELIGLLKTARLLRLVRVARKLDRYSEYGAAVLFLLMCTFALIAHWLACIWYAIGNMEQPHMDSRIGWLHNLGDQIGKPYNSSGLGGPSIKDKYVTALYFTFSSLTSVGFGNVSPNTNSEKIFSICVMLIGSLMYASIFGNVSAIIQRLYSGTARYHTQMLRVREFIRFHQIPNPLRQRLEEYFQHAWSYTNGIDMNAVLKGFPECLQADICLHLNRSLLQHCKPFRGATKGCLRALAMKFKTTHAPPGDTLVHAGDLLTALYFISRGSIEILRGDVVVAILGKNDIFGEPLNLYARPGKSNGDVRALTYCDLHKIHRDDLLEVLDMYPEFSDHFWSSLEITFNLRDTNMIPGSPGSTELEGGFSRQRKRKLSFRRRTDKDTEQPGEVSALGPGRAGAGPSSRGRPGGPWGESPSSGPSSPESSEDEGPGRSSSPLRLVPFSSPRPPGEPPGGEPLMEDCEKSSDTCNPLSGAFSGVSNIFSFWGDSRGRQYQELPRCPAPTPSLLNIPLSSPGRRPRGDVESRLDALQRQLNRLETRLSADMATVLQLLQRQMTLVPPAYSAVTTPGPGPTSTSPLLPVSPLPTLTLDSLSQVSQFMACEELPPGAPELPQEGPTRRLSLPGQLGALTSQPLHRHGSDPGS
Chain of Motilin receptor (Oryctolagus cuniculus) (A5A4K8 as listed by the source): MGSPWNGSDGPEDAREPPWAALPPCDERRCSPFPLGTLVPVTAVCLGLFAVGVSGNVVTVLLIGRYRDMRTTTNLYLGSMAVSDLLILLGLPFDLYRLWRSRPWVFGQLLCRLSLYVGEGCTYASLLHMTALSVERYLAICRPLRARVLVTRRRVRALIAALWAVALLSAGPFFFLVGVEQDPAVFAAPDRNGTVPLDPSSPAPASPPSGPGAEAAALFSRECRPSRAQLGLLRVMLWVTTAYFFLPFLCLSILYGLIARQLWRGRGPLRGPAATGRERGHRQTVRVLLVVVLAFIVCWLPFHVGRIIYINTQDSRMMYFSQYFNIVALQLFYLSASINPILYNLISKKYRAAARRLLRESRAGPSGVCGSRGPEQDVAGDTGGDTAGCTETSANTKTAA
Chain of Motilin receptor (A5A4K8 whole entry): as the sequence (A5A4K8 as listed by the source) above

| Structure (SMILES) | pEC50 [1] | MIC [2] [µg/mL] | Activity [3] [%] | inhibition at 300 µM [4] [%] | inhibition at 30 µM [5] [%] |
| --- | --- | --- | --- | --- | --- |
| CC[C@H]1OC(=O)[C@H](C)[C@@H](O[C@H]2C[C@@](C)(OC)[C@@H](O)[C@H](C)O2)[C@H](C)[C@@H](O[C@@H]2O[C@H](C)C[C@H](N(C)C)[C@H]2O)[C@](C)(O)C[C@@H](C)C(=O)[C@H](C)[C@@H](O)[C@]1(C)O [ERYTHROMYCIN] | 5.92 | 0.0025 (≈ 0.00341 µM) | 97 | – | – |
| CC[C@H]1OC(=O)[C@H](C)[C@@H](O[C@H]2C[C@@](C)(OC)[C@@H](O)[C@H](C)O2)[C@H](C)[C@@H](O[C@@H]2O[C@H](C)C[C@H](N(C)C(C)C)[C@H]2O)[C@](C)(O)C[C@@H](C)[C@H](OCC(=O)NC)[C@H](C)[C@@H](O)[C@H]1C | 7.05 | – | 86 | 67 | 21 |
| CC[C@H]1OC(=O)[C@H](C)[C@@H](O[C@H]2C[C@@](C)(OC)[C@@H](O)[C@H](C)O2)[C@H](C)[C@@H](O[C@@H]2O[C@H](C)C[C@H](N(C)C(C)C)[C@H]2O)[C@](C)(O)C[C@@H](C)[C@H](OCc2ccc(C(=O)NC)cc2)[C@H](C)[C@@H](O)[C@]1(C)O | 5.82 | – | – | – | – |
| CC[C@H]1OC(=O)[C@H](C)[C@@H](O[C@H]2C[C@@](C)(OC)[C@@H](O)[C@H](C)O2)[C@H](C)[C@@H](O[C@@H]2O[C@H](C)C[C@H](N(C)C(C)C)[C@H]2O)[C@](C)(O)C[C@@H](C)[C@H](OCc2cccc(C(=O)NC)c2)[C@H](C)[C@@H](O)[C@]1(C)O | 5.68 | – | – | 100 | 63 |
| CC[C@H]1OC(=O)[C@H](C)[C@@H](O[C@H]2C[C@@](C)(OC)[C@@H](O)[C@H](C)O2)[C@H](C)[C@@H](O[C@@H]2O[C@H](C)C[C@H](N(C)C(C)C)[C@H]2O)[C@](C)(O)C[C@@H](C)[C@H](OCC(=O)NC2CCC2)[C@H](C)[C@@H](O)[C@]1(C)O | 7.55 | 128 (≈ 146 µM) | 75 | 100 | 64 |
| CC[C@H]1OC(=O)[C@H](C)[C@@H](O[C@H]2C[C@@](C)(OC)[C@@H](O)[C@H](C)O2)[C@H](C)[C@@H](O[C@@H]2O[C@H](C)C[C@H](N(C)C(C)C)[C@H]2O)[C@](C)(O)C[C@@H](C)[C@H](OCC(=O)NCCOC)[C@H](C)[C@@H](O)[C@]1(C)O | 7.30 | 128 (≈ 146 µM) | – | 93 | 33 |
| CC[C@H]1OC(=O)[C@H](C)[C@@H](O[C@H]2C[C@@](C)(OC)CC(C)O2)[C@H](C)[C@@H](O[C@@H]2O[C@H](C)C[C@H](N(C)CC)[C@H]2O)C2(C)CC(C)=C(O2)[C@H](C)[C@@H](O)[C@H]1C (single isomer, unassigned) | 8.15 | 64 (≈ 91.7 µM) | 22 | 100 | – |
| CC[C@H]1OC(=O)[C@H](C)[C@@H](O[C@H]2C[C@@](C)(OC)[C@@H](O)[C@H](C)O2)[C@H](C)[C@@H](O[C@@H]2O[C@H](C)C[C@H](N(C)C(C)C)[C@H]2O)[C@](C)(O)C[C@@H](C)[C@H](OCC(=O)N(C)C)[C@H](C)[C@@H](O)[C@]1(C)O | 6.18 | – | 95 | 29 | 8 |
| CC[C@H]1OC(=O)[C@H](C)[C@@H](O[C@H]2C[C@@](C)(OC)[C@@H](O)[C@H](C)O2)[C@H](C)[C@@H](O[C@@H]2O[C@H](C)C[C@H](N(C)C(C)C)[C@H]2O)[C@](C)(O)C[C@@H](C)[C@H](OCC(=O)NC2CCOCC2)[C@H](C)[C@@H](O)[C@]1(C)O | 6.92 | > 128 | 88 | 67 | 23 |
| CC[C@H]1OC(=O)[C@H](C)[C@@H](O[C@H]2C[C@@](C)(OC)[C@@H](O)[C@H](C)O2)[C@H](C)[C@@H](O[C@@H]2O[C@H](C)C[C@H](N(C)C(C)C)[C@H]2O)[C@](C)(O)C[C@@H](C)[C@H](OCC(=O)Nc2ccncn2)[C@H](C)[C@@H](O)[C@]1(C)O | 7.60 | – | 63 | 60 | 16 |
| CC[C@H]1OC(=O)[C@H](C)[C@@H](O[C@H]2C[C@@](C)(OC)[C@@H](O)[C@H](C)O2)[C@H](C)[C@@H](O[C@@H]2O[C@H](C)C[C@H](N(C)C(C)C)[C@H]2O)[C@](C)(O)C[C@@H](C)[C@H](OCC(=O)NC2CC2)[C@H](C)[C@@H](O)[C@]1(C)O | 7.51 | 128 (≈ 149 µM) | 82 | 60 | 23 |
| CC[C@H]1OC(=O)[C@H](C)[C@@H](O[C@H]2C[C@@](C)(OC)[C@@H](O)[C@H](C)O2)[C@H](C)[C@@H](O[C@@H]2O[C@H](C)C[C@H](N(C)C(C)C)[C@H]2O)[C@](C)(O)C[C@@H](C)[C@H](OCCCCCC(=O)NC)[C@H](C)[C@@H](O)[C@]1(C)O | 6.82 | 128 (≈ 144 µM) | – | 61 | 13 |
| CC[C@H]1OC(=O)[C@H](C)[C@@H](O[C@H]2C[C@@](C)(OC)[C@@H](O)[C@H](C)O2)[C@H](C)[C@@H](O[C@@H]2O[C@H](C)C[C@H](N(C)C(C)C)[C@H]2O)[C@](C)(O)C[C@@H](C)[C@H](OCC(=O)NOC)[C@H](C)[C@@H](O)[C@]1(C)O | 7.04 | – | – | 82 | 33 |
| CC[C@H]1OC(=O)[C@H](C)[C@@H](O[C@H]2C[C@@](C)(OC)[C@@H](O)[C@H](C)O2)[C@H](C)[C@@H](O[C@@H]2O[C@H](C)C[C@H](N(C)C(C)C)[C@H]2O)[C@](C)(O)C[C@@H](C)[C@H](OCC(=O)NCc2ccccc2)[C@H](C)[C@@H](O)[C@]1(C)O | 7.10 | 128 (≈ 140 µM) | – | 100 | 67 |
| CC[C@H]1OC(=O)[C@H](C)[C@@H](O[C@H]2C[C@@](C)(OC)[C@@H](O)[C@H](C)O2)[C@H](C)[C@@H](O[C@@H]2O[C@H](C)C[C@H](N(C)C(C)C)[C@H]2O)[C@](C)(O)C[C@@H](C)[C@H](OCC(=O)NC(C)C)[C@H](C)[C@@H](O)[C@]1(C)O | 6.85 | 128 (≈ 148 µM) | – | 89 | 26 |
| CC[C@H]1OC(=O)[C@H](C)[C@@H](O[C@H]2C[C@@](C)(OC)[C@@H](O)[C@H](C)O2)[C@H](C)[C@@H](O[C@@H]2O[C@H](C)C[C@H](N(C)C(C)C)[C@H]2O)[C@](C)(O)C[C@@H](C)[C@H](OCCCCC(=O)NC)[C@H](C)[C@@H](O)[C@]1(C)O | 6.57 | – | – | 45 | 3 |
| CC[C@H]1OC(=O)[C@H](C)[C@@H](O[C@H]2C[C@@](C)(OC)[C@@H](O)[C@H](C)O2)[C@H](C)[C@@H](O[C@@H]2O[C@H](C)C[C@H](N(C)C(C)C)[C@H]2O)[C@](C)(O)C[C@@H](C)[C@H](OCC(=O)NCC(F)(F)F)[C@H](C)[C@@H](O)[C@]1(C)O | 6.80 | 128 (≈ 142 µM) | – | 82 | 30 |
| CC[C@H]1OC(=O)[C@H](C)[C@@H](O[C@H]2C[C@@](C)(OC)[C@@H](O)[C@H](C)O2)[C@H](C)[C@@H](O[C@@H]2O[C@H](C)C[C@H](N(C)C(C)C)[C@H]2O)[C@](C)(O)C[C@@H](C)[C@H](OCC(=O)NCCO)[C@H](C)[C@@H](O)[C@]1(C)O | 6.92 | 128 (≈ 148 µM) | 87 | 68 | 29 |
| CC[C@H]1OC(=O)[C@H](C)[C@@H](O[C@H]2C[C@@](C)(OC)[C@@H](O)[C@H](C)O2)[C@H](C)[C@@H](O[C@@H]2O[C@H](C)C[C@H](N(C)C(C)C)[C@H]2O)[C@](C)(O)C[C@@H](C)[C@H](OCC(=O)Nc2cnccn2)[C@H](C)[C@@H](O)[C@]1(C)O | 7.16 | 128 (≈ 142 µM) | – | 88 | 40 |
| CC[C@H]1OC(=O)[C@H](C)[C@@H](O[C@H]2C[C@@](C)(OC)[C@@H](O)[C@H](C)O2)[C@H](C)[C@@H](O[C@@H]2O[C@H](C)C[C@H](N(C)C(C)C)[C@H]2O)[C@](C)(O)C[C@@H](C)[C@H](OCCCC(=O)NC)[C@H](C)[C@@H](O)[C@]1(C)O | 7.08 | 128 (≈ 148 µM) | 79 | 56 | 13 |
| CCNC(=O)CO[C@@H]1[C@H](C)[C@@H](O)[C@](C)(O)[C@@H](CC)OC(=O)[C@H](C)[C@@H](O[C@H]2C[C@@](C)(OC)[C@@H](O)[C@H](C)O2)[C@H](C)[C@@H](O[C@@H]2O[C@H](C)C[C@H](N(C)C(C)C)[C@H]2O)[C@](C)(O)C[C@H]1C | 7.17 | > 128 | 89 | 75 | 24 |
| CC[C@H]1OC(=O)[C@H](C)[C@@H](O[C@H]2C[C@@](C)(OC)[C@@H](O)[C@H](C)O2)[C@H](C)[C@@H](O[C@@H]2O[C@H](C)C[C@H](N(C)C(C)C)[C@H]2O)[C@](C)(O)C[C@@H](C)[C@H](OCC(N)=O)[C@H](C)[C@@H](O)[C@]1(C)O | 7.28 | > 128 | 92 | 51 | 10 |
| CC[C@H]1OC(=O)[C@H](C)[C@@H](O[C@H]2C[C@@](C)(OC)[C@@H](O)[C@H](C)O2)[C@H](C)[C@@H](O[C@@H]2O[C@H](C)C[C@H](N(C)C3CCC3)[C@H]2O)[C@](C)(O)C[C@@H](C)[C@H](OCC(=O)NC)[C@H](C)[C@@H](O)[C@]1(C)O | 6.29 | > 128 | – | 53 | 12 |
